DAGLB inh: DAGLB lipase inhibitors, primary screen, biochemical, fluorescence, HTS; inhibition, % at 5.17 µM; actives 0.059% (n = 340,000); HEK293T DAGLB membrane lysate, EnzChek fluorogenic substrate; Diacylglycerol lipase-beta (Homo sapiens), Q8NCG7; AID 504411, 2011; in the data active means inhibition above about 34%;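 further: 0% = enzyme with vehicle and 100% = wells lacking enzyme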
Target sequence (Q8NCG7 whole entry, looked up): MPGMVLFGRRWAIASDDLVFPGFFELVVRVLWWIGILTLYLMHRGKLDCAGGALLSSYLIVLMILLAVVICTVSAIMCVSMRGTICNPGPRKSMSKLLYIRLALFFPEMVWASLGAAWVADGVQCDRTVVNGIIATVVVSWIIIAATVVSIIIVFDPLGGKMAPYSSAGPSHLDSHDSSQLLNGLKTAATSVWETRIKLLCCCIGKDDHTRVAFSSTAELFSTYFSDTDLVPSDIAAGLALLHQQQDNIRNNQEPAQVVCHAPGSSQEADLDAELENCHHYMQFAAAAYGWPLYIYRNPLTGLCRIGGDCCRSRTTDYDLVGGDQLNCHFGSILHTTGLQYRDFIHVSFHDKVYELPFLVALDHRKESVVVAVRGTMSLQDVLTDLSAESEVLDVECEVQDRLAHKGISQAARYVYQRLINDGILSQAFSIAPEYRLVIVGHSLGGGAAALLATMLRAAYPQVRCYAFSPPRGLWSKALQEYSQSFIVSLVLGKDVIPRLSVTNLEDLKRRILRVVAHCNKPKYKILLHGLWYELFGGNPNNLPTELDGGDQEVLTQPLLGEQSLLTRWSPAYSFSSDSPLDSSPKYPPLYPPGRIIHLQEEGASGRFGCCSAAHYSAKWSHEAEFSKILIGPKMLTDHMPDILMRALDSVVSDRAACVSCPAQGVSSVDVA
MT1-MMP act inh: blockers of MT1-MMP proenzyme processing, primary screen, HT1080 RFP-PRO-GFP cells, GFP/RFP fluorescence | AID 651647, 2012 | Matrix metalloproteinase-14 (Homo sapiens), P50281 | GFP/RFP ratio fluorescence, overnight; percent of plate control window, DMSO zero | actives 0.061% (n = 360,000) | GFP/RFP ratio change, % at 20 µM;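 active means GFP/RFP ratio change of at least 30% with cell ATP level not reduced by more than half and red fluorescence within 50% of control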
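Test system: HT1080 RFP-PRO-GFP cells; Benchmarks: DMSO and RFP-L50D-GFP cell wells; Timing: cells overnight before dosing, compound overnight, 37 °C, 5% CO2; Compound: one 20 µM compound dose with 1% DMSO; Read-out: GFP/RFP fluorescence ratio.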
hiPSC survival: enhancers of single-cell hiPSC survival, primary screen, ATPlite luminescence; 100% = ROCK inhibitor wells, 0% = DMSO; survival enhancement, % at 20 µM; actives 0.044% (n = 360,000); AID 602274, 2012; in the data active means survival enhancement above about 18%;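 further: cells exposed to compounds for 16 hours before the ATP read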
SKN-1 inh: suppressors of acrylamide-induced Pgst-4::GFP reporter in worms, primary screen, SKN-1 inhibitor project, whole organism, uHTS, GFP/RFP fluorescence ratio, strain VP596 | actives 0.49% (n = 360,000) | C. elegans VP596 Pgst-4::GFP/RFP ratio, 24 h | inhibition, % at 21.8 µM;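 active means interference check ratio from 0.5 to 1.5 plus GFP to RFP signal ratio inhibition reaching or exceeding a fixed threshold, cut at about 30% in these data, passing the limit was not always enough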
Ecoli rRNA inh: reduced GFP signal of wild-type E. coli, primary screen, bacterial rRNA inhibitor project, GFP/RFP fluorescence, OD600, single point; actives 1.6% (n = 350,000); E. coli WT GFP vs humanized-ribosome RFP mutants, 24 h; stronger effect = lower value; DMSO median 0, no signal -100; GFP signal change (wild-type ribosome), % (concentration not given with the values);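 active means significant combined selectivity score with lowered wild-type GFP, culture density cut under 30%, mutant RFP and density less affected; inactive means any of these conditions unmet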
Cneo AK release: Cryptococcus neoformans cell lysis inducers, primary screen, AK release luminescence, single concentration; actives 0.2% (n = 360,000); lysis activity, % at 15 µM; C. neoformans lysis, adenylate kinase release luminescence, 4 h; normalised: neutral wells 0, clomiphene wells 100;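 active means mean lysis activity across replicates of at least 80%, whatever share of replicates individually reach that level; inactive means mean lysis activity below 80%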
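read-out = cell lysis signal | test system = log-phase Cryptococcus neoformans yeast cells | input = cells at 5 × 10^6 per mL | medium = fresh YPD growth medium | signal = luminescent adenylate kinase detection reagent | timing = 4 h at 37 °C static, read 1 h later | dosing = single dose | controls = Clomiphene as positive lysis control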
Numbers without * were called inactive. In the library only some 1.8% were active in any assay of this set; here they are far more common.

For C[C@@H]1CN([C@@H](C)CO)C(=O)c2cc(C3=CCCCC3)cnc2O[C@H]1CN(C)C(=O)Cc1cccnc1 the results were Ecoli rRNA inh -3 and Cneo AK release 110*.
`CC(C)(C)NC(=S)Nc1cccc(C(F)(F)F)c1` gave DAGLB inh -3, MT1-MMP act inh -1, hiPSC survival 0, SKN-1 inh -8, Ecoli rRNA inh -48* and Cneo AK release 8.
Screening CC(C)c1ccc(-c2csc3ncnc(N4CCN(C)CC4)c23)cc1 returned DAGLB inh -4, MT1-MMP act inh -19, hiPSC survival 3, SKN-1 inh 1, Ecoli rRNA inh -28* and Cneo AK release 0.
Cc1nn(C)cc1NC(=O)C[C@@H]1CC[C@@H]2[C@@H](COc3ccc(NC(=O)C4CCC4)cc3C(=O)N2C)O1 was read as Ecoli rRNA inh -16*.
`COc1ccccc1CC(=O)Nc1ccc(-c2noc(COc3cccc(C)c3C)n2)cc1` gave DAGLB inh -10, MT1-MMP act inh 4, hiPSC survival 21*, SKN-1 inh -2, Ecoli rRNA inh 1 and Cneo AK release 3.
For C[C@@H]1CN([C@H](C)CO)C(=O)Cc2cc(NS(=O)(=O)c3ccc(F)cc3)ccc2O[C@H]1CN(C)Cc1ccc2c(c1)OCO2 the results were Ecoli rRNA inh -2 and Cneo AK release 5.
For O=C(COc1ccc(Cl)cc1Cl)OCC(=O)N1CCCc2ccccc21 the results were DAGLB inh -4, MT1-MMP act inh -4, hiPSC survival -2, SKN-1 inh 1 and Ecoli rRNA inh 1.
Screening Cc1[nH]n(-c2ccccc2)c(=O)c1/C=N/NC(=O)c1cccc([N+](=O)[O-])c1 returned DAGLB inh 3, MT1-MMP act inh 2, hiPSC survival 0, SKN-1 inh -19 and Cneo AK release 0.
Screening O=C(NC1CCCC1)N1CCCCN2[C@H](CO)[C@H](c3ccc(/C=C/c4ccccc4)cc3)[C@@H]2C1 returned Ecoli rRNA inh -53 and Cneo AK release 9.
Clc1ccc(CSc2ccc(-c3cccnc3)nn2)cc1 was read as DAGLB inh -1, MT1-MMP act inh 5, hiPSC survival 1, SKN-1 inh 37* and Ecoli rRNA inh -3.
O=C(NC1CCN(C(=S)Nc2ccc(F)cc2)CC1)c1ccco1 was read as DAGLB inh 1, MT1-MMP act inh -1, hiPSC survival 1, SKN-1 inh -2, Ecoli rRNA inh 0 and Cneo AK release -7.
`C[C@@H]1CCCCO[C@@H](CN(C)S(=O)(=O)c2ccc(F)cc2)[C@@H](C)CN([C@@H](C)CO)C(=O)c2cc(NS(=O)(=O)c3ccc(F)cc3)ccc2O1` gave Ecoli rRNA inh -3 and Cneo AK release 104*.
For CC(=O)N[C@H]1CC[C@H](CCNC(=O)C2CCC2)O[C@@H]1CO the results were Ecoli rRNA inh 2 and Cneo AK release 101*.
O=C(N/N=C/c1ccncc1)NC1CCCCC1 was read as DAGLB inh 0, MT1-MMP act inh 0, hiPSC survival -1, SKN-1 inh -3 and Ecoli rRNA inh -6.
C=CCN1C(=O)C(=O)N(Cc2nc3ccccc3s2)C1=O was read as DAGLB inh 0, MT1-MMP act inh 0, hiPSC survival 0, SKN-1 inh 48*, Ecoli rRNA inh 9 and Cneo AK release 3.
For COc1ccc(NC(=O)Nc2cccc3c2O[C@@H](CN(C)S(=O)(=O)c2ccc(OC)cc2)[C@@H](C)CN([C@@H](C)CO)C3=O)cc1 the results were Ecoli rRNA inh 2 and Cneo AK release -18.

Assay outcomes: PubChem, several laboratories
